FAK blocker – blocks human focal adhesion kinase activity | AID 727 | biochemical FAK kinase activity assay | inhibition, %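 (tested at 7 µM)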 | Q05397 | actives 0.84% (n = 97,000); in the data active = inhibition above about 19%
PLK1 kinase inh – PLK1 (human) kinase inhibition. P53350. recombinant PLK1 kinase, TR-FRET peptide phosphorylation. inhibition, % at 10 µM. actives 0.53% (n = 97,000). AID 619;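 active = inhibition of 50% or more in the single-concentration screen; inactive = inhibition below 50%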
HIV Rev-RRE inh – HIV Rev-RRE protein-RNA interaction inhibition; P05866; Rev peptide-RRE RNA binding, FRET; inhibition, % at 8 µM; actives 0.79% (n = 97,000); AID 704;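 active = inhibition above the screen-wide mean plus 3 SD, cut at about 35% in these data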
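assay system = Cy5-tagged RRE RNA duplex with fluorescein-tagged Rev peptide | incubation = 5 + 15 min at 25 °C | also added = labelled Rev peptide | measure = % inhibition of FRET ratio versus controls | benchmarks = DMSO wells as 0% and neomycin B wells as 100% inhibition | measured by = FRET fluorescence readout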
EphB4 ephrin blk – blocks human EphB4 binding to ephrin-B2; P54760; EphB4 LBD / TNYL-RAW-Alexa532 peptide, fluorescence polarization; inhibition, % at 7 µM; actives 0.15% (n = 97,000); AID 720;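 active = inhibition above the screen-wide mean inhibition plus 3 SD, cut at about 15% in these data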
Target sequence (P54760 whole entry, looked up, the tested form may be a part): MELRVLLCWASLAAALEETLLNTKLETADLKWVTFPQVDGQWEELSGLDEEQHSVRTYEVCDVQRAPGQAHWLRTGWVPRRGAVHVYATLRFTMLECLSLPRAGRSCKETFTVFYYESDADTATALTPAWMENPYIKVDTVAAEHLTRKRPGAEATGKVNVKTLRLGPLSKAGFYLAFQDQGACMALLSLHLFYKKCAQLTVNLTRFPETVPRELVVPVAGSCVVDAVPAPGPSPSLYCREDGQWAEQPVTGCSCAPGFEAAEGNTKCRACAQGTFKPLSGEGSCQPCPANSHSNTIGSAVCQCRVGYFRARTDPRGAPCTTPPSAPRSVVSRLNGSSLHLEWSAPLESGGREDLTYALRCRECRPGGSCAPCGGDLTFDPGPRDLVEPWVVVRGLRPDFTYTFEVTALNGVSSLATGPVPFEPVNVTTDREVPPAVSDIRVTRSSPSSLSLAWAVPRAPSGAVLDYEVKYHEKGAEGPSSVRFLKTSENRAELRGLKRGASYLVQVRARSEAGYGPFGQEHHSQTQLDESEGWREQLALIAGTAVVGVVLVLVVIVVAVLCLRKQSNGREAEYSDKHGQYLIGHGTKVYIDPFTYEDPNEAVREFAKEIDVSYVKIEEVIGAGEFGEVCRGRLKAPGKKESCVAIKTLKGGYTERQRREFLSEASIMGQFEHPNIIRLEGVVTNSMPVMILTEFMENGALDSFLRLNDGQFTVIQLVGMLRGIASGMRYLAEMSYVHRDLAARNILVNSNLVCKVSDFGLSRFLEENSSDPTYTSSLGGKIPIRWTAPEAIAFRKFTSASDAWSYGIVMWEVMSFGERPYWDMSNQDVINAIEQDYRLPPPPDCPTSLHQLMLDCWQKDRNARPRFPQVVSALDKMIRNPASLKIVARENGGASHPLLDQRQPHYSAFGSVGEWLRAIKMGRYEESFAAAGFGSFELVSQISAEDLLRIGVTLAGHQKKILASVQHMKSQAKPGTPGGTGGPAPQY
PLK1 PBD inh – blocks phosphopeptide binding to human Plk1 polo box domain; actives 0.13% (n = 97,000); inhibition, %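 (tested at about 20 µM)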; P53350; Plk1 PBD phosphopeptide binding, fluorescence polarization; in the data active = inhibition above about 34%, passing the limit was not always enough
Cav32 inh – blocks human Cav3.2 T-type calcium channel | Cav3.2-expressing cells, Fluo-4 calcium fluorescence FDSS; hits give low values | B-score at 10 µM | actives 4% (n = 100,000);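 active = single-dose well whose peak fluorescence ratio is a statistical outlier from its plate by either plate-standardised score or position-corrected B-score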
Each line names hits and unclear results; the compound was inactive in the other large screens; [ ] = remark or other dose. Hits are enriched below; roughly 5.3% of the tested compounds scored in any of these assays.

COc1ccc(N(C(=O)c2ccccc2OC(C)=O)C(C)C2CC2)cc1 (centres undefined)	none
C=CCc1ccc(O)c(-c2ccc(O)c(CC=C)c2)c1	Cav32 inh -5.42 (no result: FAK blocker, PLK1 kinase inh, HIV Rev-RRE inh, EphB4 ephrin blk, PLK1 PBD inh)
CCOc1cccc(CNc2ccc(O)cc2)c1OCc1ccccc1Cl	FAK blocker 37.0
N#C/C(=C(/O)COC(=O)Cc1c[nH]c2ccccc12)c1nc2ccccc2[nH]1	Cav32 inh -7
Brc1ccc(C2C3=C(Nc4ncnn42)c2ccccc2OC3c2ccncc2)cc1 (centres undefined)	Cav32 inh -4.9
N#Cc1c(N)nc2c3c(sc(=N)c2c1N)NC(=O)CC3c1ccccc1 (centres undefined)	HIV Rev-RRE inh 48.8
O=C(NC1=NCCS1)C1CC(=O)N(c2ccc(F)cc2)C1 (centres undefined)	none (no result: Cav32 inh)
CC(C)C[C@H]1C(=O)N2CCC[C@H]2[C@]2(O)O[C@](NC(=O)C3C=C4c5cccc6[nH]c(Br)c(c56)C[C@H]4N(C)C3)(C(C)C)C(=O)N12 (some centres undefined)	Cav32 inh -5.61 (no result: FAK blocker, PLK1 kinase inh, HIV Rev-RRE inh, EphB4 ephrin blk, PLK1 PBD inh)
COc1ccc(N2CCN(c3cc(=O)n(Cc4ccc(F)cc4)c(=O)[nH]3)CC2)cc1	Cav32 inh -4.93 (no result: FAK blocker, PLK1 kinase inh, HIV Rev-RRE inh, EphB4 ephrin blk, PLK1 PBD inh)
O=C(c1ccc(Cl)c(Cl)c1)N1CCC(=O)N(C(CO)Cc2ccccc2)CC1 (centres undefined)	none (no result: FAK blocker, PLK1 kinase inh, HIV Rev-RRE inh, EphB4 ephrin blk, PLK1 PBD inh)
CCCOc1ccc(CNC(=S)N/N=C/c2ccc([N+](=O)[O-])cc2)cc1	none
COC(=O)c1ccccc1NC(=O)CN(CCc1ccccc1)S(C)(=O)=O	none
CCOC(=O)/C(=C/c1c2ccccc2cc2ccccc12)NC(=O)c1ccccc1	none
COc1cccc(-n2c(SCC(=O)N3c4ccccc4CC3C)nnc2-c2ccco2)c1 (centres undefined)	Cav32 inh -3.7
O=C(NNC(=O)C1CC1c1ccccc1)Nc1cccc(Cl)c1 (centres undefined)	none
N#Cc1c(N)nc2c3c(sc(=N)c2c1N)NC(=O)CC3c1c(F)cccc1Cl (centres undefined)	none
C/C(=N\NC(=O)c1ccccc1O)C1C(=O)c2ccccc2C1=O	Cav32 inh -7.19
CCN(CCNC(=O)Cn1cc2c(n1)CCCC2)c1ccccc1	none (no result: FAK blocker, PLK1 kinase inh, HIV Rev-RRE inh, EphB4 ephrin blk, PLK1 PBD inh)
COc1ccc(S(=O)(=O)Nc2ccc(S(=O)(=O)N3CCCCC3)cc2)cc1	Cav32 inh -6.6
CC(SCc1ccccc1)C(=O)N/N=C/c1ccc2c(c1)OCO2 (centres undefined)	Cav32 inh -6.12
CCO/C(C)=C1\C(=O)N(CC)c2ccccc21	none
CCCC1S/C(=N/N=C/c2ccc(OC)cc2)N(Cc2ccc(OC)cc2)C1=O (centres undefined)	Cav32 inh -3.69
CCOc1ccc(N2C(=O)CN=C2Nc2ccccc2Cl)cc1	none
O=C(NCC1CCN(c2ccc(S(=O)(=O)N3CCOCC3)cc2)CC1)c1ccc(Cl)cc1	Cav32 inh -5.42
O=C(Cc1ccccc1)Nc1c2c(nn1-c1cccc(Cl)c1)CS(=O)(=O)C2	PLK1 kinase inh 65.6
CCC(=O)Nc1ccc(-c2nn3c(C)nnc3s2)cc1	none (no result: Cav32 inh)
CCc1nnc(NC(=O)c2sc3nc4cc(C)ccc4cc3c2N)s1	HIV Rev-RRE inh 87.9[fluorescence artefact?] (no result: Cav32 inh)
Cc1cc(C(=O)Cn2nnc3ccccc3c2=O)c(C)n1-c1ccccc1F	Cav32 inh -7
Cc1cc(C)n2nc(SC3CCCCN(C(=O)c4ccc(F)cc4)C3=O)nc2n1 (centres undefined)	EphB4 ephrin blk 19
COc1ccc(C2C(=O)N(C3CCCCC3)CC(=O)N2CC2COc3ccccc3O2)cc1 (centres undefined)	none
COc1ccc(OC2C(=O)N(Cc3ccc4c(c3)OCO4)C2c2cccs2)cc1 (centres undefined)	none
COc1cc([N+](=O)[O-])ccc1N/C=C/C(=O)c1cccs1	HIV Rev-RRE inh 77
CC(C)c1cc(=O)oc2c3c4c(cc12)CCCN4CCC3	Cav32 inh -3.95 (no result: FAK blocker, PLK1 kinase inh, HIV Rev-RRE inh, EphB4 ephrin blk, PLK1 PBD inh)
COc1cc2nc(=S)n3[nH]c(CCn4c(C)nc5ccccc54)nc3c2cc1OC	Cav32 inh 3.32 (no result: FAK blocker, PLK1 kinase inh, HIV Rev-RRE inh, EphB4 ephrin blk, PLK1 PBD inh)
Cc1ccccc1C1C(C#N)=C2N=C(N)c3c(sc4c3CCCCC4)N2C2=C1C(=O)CCC2 (centres undefined)	HIV Rev-RRE inh 66.3
CCCC[C@@H]1CN=C(N)N1CC(C)(C)C	none (no result: FAK blocker, PLK1 kinase inh, HIV Rev-RRE inh, EphB4 ephrin blk, PLK1 PBD inh)
CC1CCN(S(=O)(=O)c2cc(Br)cc(C(=O)NC3=NCCS3)c2)CC1	EphB4 ephrin blk 16.7
CCCCC1=CC2=CC(=O)C(C)(OC(=O)c3ccco3)C(=O)C2=CO1 (centres undefined)	none (no result: FAK blocker, PLK1 kinase inh, HIV Rev-RRE inh, EphB4 ephrin blk, PLK1 PBD inh)
COc1ccc(CN2C(=O)c3ccccc3C(/C=N\OCc3ccc(F)cc3)C2=O)cc1 (centres undefined)	Cav32 inh -3.7
CCCn1c(NCc2cc(C)ccc2O)nc2ccccc21	Cav32 inh -7.01
CCOC(=O)Cn1nnnc1CN(Cc1ccc(OC)cc1)Cc1cc2cc(CC)ccc2[nH]c1=O	Cav32 inh -5.4
CCN(CC)c1ccc(C2C(C(=O)OC(C)C)C(=O)CC(C)(O)C2C(=O)OC(C)C)cc1 (centres undefined)	Cav32 inh -5.67
O=C(Nc1ccc(Cl)cc1)[C@@H]1[C@@H]2C(=O)N(c3ccc(Cl)cc3)C(=O)[C@@H]2[C@H]2C=CC=NN21	Cav32 inh -5.8
COC(=O)C1C(=O)C2=C(CC1C)NC(C)=C(C(=O)OCCOc1ccccc1)C2c1ccc(C)o1 (centres undefined)	Cav32 inh -5.2
N#C/C(=C(/O)COC(=O)CCCNC(=O)c1ccc(Cl)cc1)c1nc2ccccc2[nH]1	none
Cc1ccc(C(=O)Nc2ccc(S(=O)(=O)N3CCN(C)CC3)cc2)cc1	none
Cc1ccc(N=Cc2cc(C)n(C3CCCC3)c2C)cc1	none
CC(C)Oc1ccc(C(CC(=O)NCc2ccco2)c2ccccc2)cc1 (centres undefined)	Cav32 inh -3.94
CCN(CC)C(c1ccc(C)cc1)c1nnnn1C1CCCCC1 (centres undefined)	none
CC(C)CC(C(=O)Nc1oc(-c2ccccc2)c(-c2ccccc2)c1C#N)N1C(=O)c2ccccc2C1=O (centres undefined)	none
C=CCN1C(=O)CSc2ccc(C(=O)N3CCC(C)CC3)cc21	none
CCOC(=O)C1=C(C)NC(C)=C(C(=O)OCC)C1c1ccccc1/C=C/C(=O)OC(C)(C)C	Cav32 inh -4 (no result: FAK blocker, PLK1 kinase inh, HIV Rev-RRE inh, EphB4 ephrin blk, PLK1 PBD inh)
NC(=O)c1sc2cc(C(F)(F)F)cnc2c1-c1cccs1	PLK1 kinase inh 57 (no result: Cav32 inh)
CCCCN(CCCC)C(=O)CSc1nnc2n(C)c(=O)c3c4c(sc3n12)CCCC4	none
CC1=CC(C)(C)N2C(=O)C3(C(C#N)=C(N)Oc4cc(O)ccc43)c3cccc1c32 (centres undefined)	Cav32 inh -6.22
CC(C)(C)c1ccc(C2(C)NC(=O)N(CC(=O)Nc3ccc4c(c3)OCO4)C2=O)cc1 (centres undefined)	Cav32 inh -5.6
CCOC(=O)CN1C(=O)N[C@@H](c2ccccc2)C(C(=O)OC)=C1C	none (no result: FAK blocker, PLK1 kinase inh, HIV Rev-RRE inh, EphB4 ephrin blk, PLK1 PBD inh)
CCOCCCNC(=O)c1c(C)c(C(=O)OCC)n(C)c1C	none (no result: FAK blocker, PLK1 kinase inh, HIV Rev-RRE inh, EphB4 ephrin blk, PLK1 PBD inh)
NCCCC[C@@H]1NC(=O)[C@H](CCC(=O)O)NC(=O)c2cc([N+](=O)[O-])cc(I)c2OCC[C@@H](C(N)=O)NC1=O	none (no result: FAK blocker, PLK1 kinase inh, HIV Rev-RRE inh, EphB4 ephrin blk, PLK1 PBD inh)
O=C(Nc1nc2ccccc2s1)C1CC(=O)N(c2ccccc2)C1 (centres undefined)	Cav32 inh -5.13
COc1ccccc1Nc1nc(N)nc(CN2CCN(Cc3ccccc3)CC2)n1	none
Cc1cc(=O)[nH]c2c1c(C)nn2C1CCOC(C)(C)C1 (centres undefined)	none
C=CCOc1c(Br)cc(CNc2ccc(NC(=O)C(C)C)c(OC)c2)cc1OC	Cav32 inh -3.8
COc1ccc(NC(=O)CSc2nc(N)c(C#N)cc2C#N)cc1	PLK1 kinase inh 61.8
